# Tests used:
# Assay type in all cases: functional
# [1] = tested on: ACHN; test: Antiproliferative activity against human ACHN cells after 48 hrs by sulforhodamine B assay; conditions: for TGI: read-out: pTGI (converted)
# How it was run: (§1)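 Cells grown in RPMI 1640 with 5% FBS and 2 mM L-glutamine, plated at 5000–40,000 cells/well and preincubated 24 h at 37 °C, 5% CO2. Five drug concentrations (10-fold or ½-log dilutions from DMSO stocks) applied for 48 h. TCA-fixed (final 10% adherent, 16% suspension), SRB-stained, A515 read. Growth versus time-zero and control wells gave GI50, TGI, LC50.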
# [2] = tested on: UACC-62; test: Antiproliferative activity against human UACC62 cells after 48 hrs by sulforhodamine B assay; conditions: UACC-62, 48 h; for TGI: read-out: pTGI (converted)
# How it was run: (§2)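 Cells in RPMI 1640 with 5% FBS and 2 mM L-glutamine were seeded at 5000–40,000/well according to doubling time and preincubated 24 h at 37 °C in 5% CO2. Time-zero plates were TCA-fixed when drug was added. Five 10-fold or ½-log dilutions from DMSO stocks were added for 48 h. After SRB staining, A515 was read and GI50 derived from [(Ti−Tz)/(C−Tz)]×100 = 50.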
# [3] = tested on: 786-0; test: Antiproliferative activity against human 786-0 cells after 48 hrs by sulforhodamine B assay; conditions: 786-0, 48 h; for TGI: read-out: pTGI (converted); how it was run: as §1
# [4] = tested on: LOX IMVI; test: Antiproliferative activity against human LOXIMVI cells after 48 hrs by sulforhodamine B assay; conditions: for CC50: read-out: pLC50 (the source's name) (converted); for TGI: read-out: pTGI (converted); how it was run: as §1
# [5] = Antiproliferative activity against human EKVX cells after 48 hrs by sulforhodamine B assay; conditions: for TGI: read-out: pTGI (converted); how it was run: as §1
# [6] = tested on: HCT-116; test: Antiproliferative activity against human HCT116 cells after 48 hrs by sulforhodamine B assay; conditions: HCT-116, 48 h; for TGI: read-out: pTGI (converted); how it was run: as §1
# [7] = Antiproliferative activity against human HCC2998 cells after 48 hrs by sulforhodamine B assay; conditions: HCC 2998, 48 h; for TGI: read-out: pTGI (converted); how it was run: as §1
# [8] = tested on: HOP-92; test: Antiproliferative activity against human HOP92 cells after 48 hrs by sulforhodamine B assay; conditions: HOP-92, 48 h; for CC50: read-out: pLC50 (the source's name) (converted); how it was run: as §1
# [9] = tested on: HT-29; test: Antiproliferative activity against human HT-29 cells after 48 hrs by sulforhodamine B assay; conditions: HT-29, 48 h; for TGI: read-out: pTGI (converted); how it was run: as §1
# [10] = tested on: PC-3; test: Antiproliferative activity against human PC3 cells after 48 hrs by sulforhodamine B assay; conditions: PC-3, 48 h; for TGI: read-out: pTGI (converted); how it was run: as §1
# [11] = tested on: MDA-MB-468; test: Antiproliferative activity against human MDA-MB-468 cells after 48 hrs by sulforhodamine B assay; conditions: MDA-MB-468, 48 h; for TGI: read-out: pTGI (converted); how it was run: as §1
# [12] = tested on: SR; test: Antiproliferative activity against human SR cells after 48 hrs by sulforhodamine B assay; how it was run: as §2
# [13] = tested on: SNB-19; test: Antiproliferative activity against human SNB19 cells after 48 hrs by sulforhodamine B assay; conditions: SNB-19, 48 h; for TGI: read-out: pTGI (converted); how it was run: as §1
# [14] = tested on: SK-MEL-28; test: Antiproliferative activity against human SK-MEL-28 cells after 48 hrs by sulforhodamine B assay; conditions: SK-MEL-28, 48 h; for TGI: read-out: pTGI (converted); how it was run: as §1
# [15] = tested on: OVCAR-5; test: Antiproliferative activity against human OVCAR5 cells after 48 hrs by sulforhodamine B assay; conditions: OVCAR-5, 48 h; for TGI: read-out: pTGI (converted); how it was run: as §1
# [16] = tested on: DU-145; test: Antiproliferative activity against human DU145 cells after 48 hrs by sulforhodamine B assay; conditions: DU-145, 48 h; for TGI: read-out: pTGI (converted); how it was run: as §1
# [17] = tested on: MCF7; test: Antiproliferative activity against human MCF7 cells after 48 hrs by sulforhodamine B assay; conditions: MCF7, 48 h; for TGI: read-out: pTGI (converted); how it was run: as §1
# [18] = Antiproliferative activity against human Hs 578T cells after 48 hrs by sulforhodamine B assay; conditions: for TGI: read-out: pTGI (converted); how it was run: as §1
# [19] = tested on: HL-60; test: Antiproliferative activity against human HL60 (TB) cells after 48 hrs by sulforhodamine B assay; conditions: HL-60, 48 h; for CC50: read-out: pLC50 (the source's name) (converted); for TGI: read-out: pTGI (converted)
# How it was run: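 NCI 60-cell panel protocol: cells in RPMI 1640 with 5% FBS and 2 mM L-glutamine, plated 24 h at 37 °C/5% CO2 before dosing. Compounds dissolved in DMSO and tested at five concentrations (10-fold or ½ log serial dilutions) for 48 h. Suspension cells fixed with 80% TCA (final 16%), SRB stained, absorbance at 515 nm. GI50 derived from time-zero-corrected growth.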
# [20] = tested on: CCRF-CEM; test: Antiproliferative activity against human CCRF-CEM cells after 48 hrs by sulforhodamine B assay; conditions: for TGI: read-out: pTGI (converted); how it was run: as §1
# [21] = tested on: U-251; test: Antiproliferative activity against human U251 cells after 48 hrs by sulforhodamine B assay; conditions: U-251, 48 h; for TGI: read-out: pTGI (converted); how it was run: as §2
# [22] = tested on: NCI-H322M; test: Antiproliferative activity against human NCI-H322M cells after 48 hrs by sulforhodamine B assay; conditions: for TGI: read-out: pTGI (converted); how it was run: as §1
# [23] = tested on: SF-539; test: Antiproliferative activity against human SF539 cells after 48 hrs by sulforhodamine B assay; conditions: SF-539, 48 h; for TGI: read-out: pTGI (converted); how it was run: as §1
# [24] = tested on: HCT-15; test: Antiproliferative activity against human HCT15 cells after 48 hrs by sulforhodamine B assay; conditions: HCT-15, 48 h; for TGI: read-out: pTGI (converted); how it was run: as §1
# [25] = tested on: MDA-MB-435; test: Antiproliferative activity against human MDA-MB-435 cells after 48 hrs by sulforhodamine B assay; conditions: MDA-MB-435, 48 h; for TGI: read-out: pTGI (converted); how it was run: as §1
# [26] = tested on: T47D; test: Antiproliferative activity against human T47D cells after 48 hrs by sulforhodamine B assay; conditions: for TGI: read-out: pTGI (converted); how it was run: as §2
# [27] = tested on: RPMI-8226; test: Antiproliferative activity against human RPMI8226 cells after 48 hrs by sulforhodamine B assay; conditions: RPMI-8226, 48 h; for CC50: read-out: pLC50 (the source's name) (converted); how it was run: as §1
# [28] = tested on: OVCAR-4; test: Antiproliferative activity against human OVCAR4 cells after 48 hrs by sulforhodamine B assay; conditions: OVCAR-4, 48 h; for TGI: read-out: pTGI (converted); how it was run: as §1
smiles,measurement,setting,value
O=C(CCCn1c(=O)c2sc3ncccc3c2n2nnc(-c3ccccc3)c12)NCCc1c[nH]cn1,GI50,[1],15.5 µM
same,LC50 (50% lethal concentration),[1],63.1 µM
same,TGI,[1],30.9 µM
same,GI50,[2],15.8 µM
same,LC50 (concentration killing 50% of cells),[2],57.5 µM
same,TGI,[2],30.2 µM
same,GI50,[3],12.6 µM
same,CC50,[3]; read-out: pLC50 (the source's name) (converted),52.5 µM
same,TGI,[3],25.7 µM
same,GI50,[4],12.3 µM
same,CC50,[4],57.5 µM
same,TGI,[4],26.3 µM
same,GI50,[5],15.1 µM
same,LC50,[5],> 100 µM
same,TGI,[5],44.7 µM
same,GI50,[6],380 nM
same,LC50,[6],38.9 µM
same,TGI,[6],10 µM
same,GI50,[7],2040 nM
same,LC50,[7],> 100 µM
same,TGI,[7],30.2 µM
same,GI50,[8],17 µM
same,CC50,[8],91.2 µM
same,TGI,[8]; read-out: pTGI (converted),39.8 µM
same,GI50,[9],3890 nM
same,LC50,[9],> 100 µM
same,TGI,[9],55 µM
same,GI50,[10],11 µM
same,LC50,[10],> 100 µM
same,TGI,[10],> 100 µM
same,GI50,[11],8.13 µM
same,LC50,[11],79.4 µM
same,TGI,[11],27.5 µM
same,GI50,[12],2510 nM
same,LC50 (50% lethal concentration),[12],> 100 µM
same,TGI,[12]; read-out: pTGI (converted),6.17 µM
same,GI50,[13],10.7 µM
same,LC50,[13],> 100 µM
same,TGI,[13],33.9 µM
same,GI50,[14],17 µM
same,LC50,[14],72.4 µM
same,TGI,[14],34.7 µM
same,GI50,[15],11.5 µM
same,LC50,[15],93.3 µM
same,TGI,[15],32.4 µM
same,GI50,[16],2750 nM
same,LC50,[16],61.7 µM
same,TGI,[16],19.5 µM
same,GI50,[17],17.8 µM
same,LC50,[17],> 100 µM
same,TGI,[17],> 100 µM
same,GI50,[18],11.2 µM
same,LC50,[18],87.1 µM
same,TGI,[18],31.6 µM
same,GI50,[19],1410 nM
same,CC50,[19],50.1 µM
same,TGI,[19],4.79 µM
same,GI50,[20],224 nM
same,LC50,[20],> 100 µM
same,TGI,[20],4.47 µM
same,GI50,[21],1290 nM
same,LC50,[21],45.7 µM
same,TGI,[21],14.8 µM
same,GI50,[22],14.8 µM
same,LC50,[22],89.1 µM
same,TGI,[22],36.3 µM
same,GI50,[23],316 nM
same,LC50,[23],53.7 µM
same,TGI,[23],14.8 µM
same,GI50,[24],5.75 µM
same,LC50,[24],> 100 µM
same,TGI,[24],> 100000 nM
same,GI50,[25],490 nM
same,LC50,[25],> 100 µM
same,TGI,[25],20.4 µM
same,GI50,[26],1860 nM
same,LC50,[26],64.6 µM
same,TGI,[26],21.4 µM
same,GI50,[27],5.13 µM
same,CC50,[27],> 100 µM
same,TGI,[27]; read-out: pTGI (converted),35.5 µM
same,GI50,[28],15.5 µM
same,LC50 (concentration killing 50% of cells),[28],67.6 µM
same,TGI,[28],32.4 µM
O=C(CCCn1c(=O)c2sc3ccccc3c2n2nnc(-c3ccccc3)c12)NCCc1c[nH]cn1,GI50,[1],1.66 µM
same,LC50 (50% lethal concentration),[1],5.5 µM
same,TGI,[1],3.02 µM
same,GI50,[2],1.91 µM
same,LC50 (concentration killing 50% of cells),[2],6.61 µM
same,TGI,[2],3.55 µM
same,GI50,[3],1.58 µM
same,TGI,[3],3.55 µM
same,GI50,[4],1.58 µM
same,CC50,[4],5.37 µM
same,TGI,[4],2.95 µM
same,GI50,[5],2.69 µM
same,LC50,[5],> 100 µM
same,TGI,[5],8.71 µM
same,GI50,[6],339 nM
same,LC50,[6],> 100 µM
same,TGI,[6],1.66 µM
same,GI50,[7],1780 nM
same,LC50,[7],9.77 µM
same,TGI,[7],4.17 µM
same,GI50,[8],1.86 µM
same,CC50,[8],> 100 µM
same,GI50,[9],1350 nM
same,LC50,[9],7.41 µM
same,TGI,[9],3.16 µM
same,LC50,[10],> 100 µM
same,TGI,[10],> 100 µM
same,GI50,[11],1.7 µM
same,LC50,[11],7.94 µM
same,TGI,[11],3.72 µM
same,GI50,[13],1.7 µM
same,LC50,[13],> 100 µM
same,TGI,[13],5.01 µM
same,GI50,[14],1.74 µM
same,LC50,[14],5.89 µM
same,TGI,[14],3.24 µM
same,GI50,[15],1.2 µM
same,TGI,[15],2.75 µM
same,GI50,[16],1550 nM
same,LC50,[16],5.75 µM
same,TGI,[16],2.95 µM
same,GI50,[17],1.45 µM
same,LC50,[17],6.46 µM
same,TGI,[17],3.09 µM
same,GI50,[18],1.74 µM
same,TGI,[18],4.07 µM
same,GI50,[19],1410 nM
same,CC50,[19],> 100 µM
same,TGI,[19],6.31 µM
same,LC50,[20],> 100 µM
same,TGI,[20],> 100 µM
same,GI50,[21],1050 nM
same,LC50,[21],4.68 µM
same,TGI,[21],2.24 µM
same,GI50,[22],2.24 µM
same,LC50,[22],21.4 µM
same,TGI,[22],5.5 µM
same,GI50,[23],661 nM
same,LC50,[23],5.75 µM
same,TGI,[23],2.19 µM
same,GI50,[24],1.26 µM
same,LC50,[24],5.01 µM
same,TGI,[24],2510 nM
same,GI50,[25],1480 nM
same,LC50,[25],6.31 µM
same,TGI,[25],3.09 µM
same,GI50,[26],1410 nM
same,LC50,[26],> 100 µM
same,TGI,[26],4.47 µM
same,CC50,[27],> 100 µM
same,GI50,[28],1.74 µM
same,TGI,[28],3.8 µM

# Reference: ChEMBL document CHEMBL2346608, “New annelated thieno[2,3-e][1,2,3]triazolo[1,5-a]pyrimidines, with potent anticancer activity, designed through VLAK protocol” (2013)
